# Assay results as given in ChEMBL document CHEMBL1124357, “The xanthene-9-spiro-4'-piperidine nucleus as a probe for opiate activity” (J Med Chem, 1989).
# pIC50: −log10 of the molar value.
# Species: Cavia porcellus
# Assay: Relative potency to that of normorphine in the electrically stimulated Guinea pig ileum test
# Assay type: functional
# Outline: (§1)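 Electrically evoked twitch of guinea pig tissue. IC50, the concentration giving 50% inhibition of the twitch, was calculated by linear regression. Potency was expressed relative to normorphine assayed on the same tissues.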
row,SMILES,Relative potency
1,COc1cccc2c1C1(CCN(C)CC1)c1cccc(O)c1O2,0.094
2,CN1CCC2(CC1)c1ccccc1Oc1c(S)cccc12,0.001
3,CN1CCC2(CC1)c1cccc(O)c1Oc1cccc(Cl)c12,0.031
4,CN1CCC2(CC1)c1ccccc1Oc1c(N)cccc12,0.055
5,CC(=O)Nc1cccc2c1Oc1ccccc1C21CCN(C)CC1,0.008
6,CN1CCC2(CC1)c1ccccc1Oc1c(CO)cccc12,0.004
7,CN1CCC2(CC1)c1ccccc1Oc1c(O)cccc12,0.175
8,CN1CCC2(CC1)c1cccc(O)c1Oc1cccc(F)c12,0.16
9,CCC(=O)C(CC(C)N(C)C)(c1ccccc1)c1ccccc1 (stereo not drawn) [METHADONE],0.91
10,c1ccc(NCCN2CCC3(CC2)c2ccccc2Oc2ccccc23)cc1,3.5
11,CC(=O)Oc1cccc2c1Oc1ccccc1C21CCN(C)CC1,1
12,Cc1cccc2c1C1(CCN(C)CC1)c1cccc(O)c1O2,0.237

# Species: Cavia porcellus
# Assay: Concentration to produce 50%inhibition of the electrically evoked twitch in guinea pig
# Assay type: functional
# Outline: as §1
row,SMILES,pIC50
1,Oc1ccc2c3c1O[C@H]1[C@@H](O)C=C[C@H]4[C@@H](C2)NCC[C@@]341 [NORMORPHINE],7.50
